Bioassay records (PubChem BioAssay)
The entries come from a sample that favours hits as a whole.
Ecoli WT expand: blocks growth of wild type E. coli BW25113; 98,000 tested, 0.15% active; growth inhibition, % at 100 µM; OD600 absorbance;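 active = growth inhibition above about 50% at one test dose, limit read from the data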;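 also: growth measured after 20 h incubation at 37 °C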
TNAP act DEA: human TNAP activation, intermediate phosphate acceptor | activation factor at 20 µM | AID 813 | P05186 | 64,000 tested, under 10 active | purified TNAP, CDP-star luminescence, 100 mM DEA, 30 min; active compounds read high; scale: 0 levamisole-inhibited, 1 vehicle-only enzyme;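 active = activation factor of at least 2 at 20 µM, relative to controls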
tolC growth inh: growth inhibitors of E. coli BW25113 tolC mutant | OD615 | growth inhibition, % at 10 µM (by protocol) | 65,000 tested, 2.2% active | AID 573;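 active = growth inhibition at or above a cutoff equal to the mean over every tested compound plus 3 SD, cut at about 60% in these data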;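 also: growth measured after 20 h incubation at 37 °C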
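test system = E. coli BW25113 ΔtolC::kan bacteria | medium = LB with kanamycin 50 µg/mL | signal = OD at 615 nm | schedule = 37 °C, 20 h exposure | evaluation = % inhibition of E. coli growth | compound dosing = one dose of 10 µM final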
WNV protease inh: WNV NS2B-NS3 proteinase inhibition; WNV NS2B-NS3 protease, fluorogenic substrate Ex360/Em465; active compounds read low; z-score (test concentration not listed); 65,000 tested, 0.18% active; in the data active = z-score below about -3
BAP1 block: inhibitors of human BAP1 deubiquitinase; Q92560; recombinant BAP1, Ub-AMC hydrolysis fluorescence kinetic; active compounds read low; calls only at 20 µM; 72,000 tested, 0.48% active; AID 436;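 active = activity remaining at or below 50% of control, provided the compound also passes the data quality filters; inactive = the rest, including low values that fail the filters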;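 also: 100% = DMSO wells rate and 0% = substrate alone blank rate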
Target sequence (Q92560 whole entry, looked up): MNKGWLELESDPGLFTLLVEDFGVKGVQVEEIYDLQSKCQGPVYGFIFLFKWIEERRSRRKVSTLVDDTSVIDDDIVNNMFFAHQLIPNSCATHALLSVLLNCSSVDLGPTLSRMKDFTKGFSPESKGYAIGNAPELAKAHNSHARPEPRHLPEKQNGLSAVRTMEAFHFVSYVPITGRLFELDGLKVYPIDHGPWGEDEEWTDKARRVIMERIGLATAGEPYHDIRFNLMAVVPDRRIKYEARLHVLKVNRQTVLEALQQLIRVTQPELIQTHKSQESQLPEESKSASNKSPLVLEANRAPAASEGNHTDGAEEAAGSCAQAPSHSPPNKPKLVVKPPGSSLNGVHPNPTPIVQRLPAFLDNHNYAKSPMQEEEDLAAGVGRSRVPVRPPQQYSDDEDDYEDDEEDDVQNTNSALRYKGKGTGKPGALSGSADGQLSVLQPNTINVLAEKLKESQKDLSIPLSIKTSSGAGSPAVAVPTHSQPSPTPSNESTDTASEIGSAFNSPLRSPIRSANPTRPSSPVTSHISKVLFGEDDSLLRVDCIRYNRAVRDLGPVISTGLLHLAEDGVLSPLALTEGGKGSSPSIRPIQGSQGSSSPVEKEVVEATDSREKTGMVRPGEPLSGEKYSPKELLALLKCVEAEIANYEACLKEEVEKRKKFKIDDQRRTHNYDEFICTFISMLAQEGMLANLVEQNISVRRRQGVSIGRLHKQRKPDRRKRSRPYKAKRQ
Active calls of the source: *; i = inactive; nt = no result given; + = active, no number.

SMILES	Ecoli WT expand	TNAP act DEA	tolC growth inh	WNV protease inh	BAP1 block
CCCOC(=O)c1ccc(NC(=O)c2ccc(C(C)(C)C)cc2)cc1	nt	nt	nt	nt	i
O=C(NCc1n[nH]c(=S)n1-c1ccc(Br)cc1)c1cccc(F)c1	nt	nt	nt	nt	i
CCCC(=O)c1ccc(N2CCCCCC2)c(F)c1	-8	0.9	68*	-0.64	i
CC1(C)Cc2ccccc2C(Nc2ccccc2)=N1	nt	nt	nt	nt	i
Cc1sc2nc(CN3CCOCC3)nc(N3CCOCC3)c2c1C	-1	nt	nt	nt	nt
CC(=O)O[C@]1(C(C)=O)CC[C@H]2[C@@H]3C=C(Cl)C4=CC(=O)[C@@H]5C[C@@H]5[C@]4(C)[C@H]3CC[C@@]21C	nt	nt	nt	nt	i
Cc1oc2c(CN3CCCC3)c(O)ccc2c(=O)c1-c1ccc(Br)cc1	1	0.9	77*	1.3	nt
Cc1ccc2c(c1)n([O-])c1c([n+]2=O)CCCC1	2	nt	nt	nt	nt
O=C(Oc1ccc(I)cc1)C(c1ccccc1)c1ccccc1	nt	nt	nt	nt	i
Brc1cccc(-c2nnc3n2CCCCC3)c1	7	0.9	-15	-0.25	i
c1ccc2c(c1)CCN(c1nc3cc4c(cc3s1)OCCO4)C2	-7	0.9	65*	0.36	i
COc1cc2ccccc2cc1C(=O)Nc1nc(-c2ccccc2OC)cs1	nt	nt	nt	nt	i
O=C(Nc1ccc2c(c1)CCC2)C1COc2ccccc2O1 (configuration not stated)	3	0.9	100*	0.95	i
CCN1CCN(c2nc3c(c(=O)[nH]c(=O)n3C)n2CCCSc2ncccn2)CC1	10	1	-20	-3.8*	i
Cc1cccnc1NC(=O)c1c(O)c2cccc3c2n(c1=O)CCC3	-3	0.9	70*	0.74	i
Nc1cccc2nc3ccccc3cc12	57*	nt	nt	nt	nt
COC(=O)c1[nH]c2ccc(C)cc2c1NC(=O)CN1CCN(c2ccccc2)CC1	23	0.9	-13	-1.1	nt
COc1cc(C)nc(Oc2ccc(OCCOc3ccc(C)cc3)nn2)n1	14	1	-6	-8.5*	i
Cc1ccc(S(=O)(=O)CCC(=O)c2ccc(O)cc2O)cc1	50*	0.9	13	1.4	i
O=C(Nc1cccc2cccnc12)c1ccc(Br)o1	7	0.8	93*	-0.97	i
COc1ccc2cc3cc(C(=O)NC(C)C)oc3nc2c1	-5	nt	nt	nt	nt
CC(C)(C)c1ccc(OCc2nc(-c3ccccn3)no2)c(Br)c1	3	0.9	100*	-0.62	i
Cc1ccc2c(c1)NC(=O)C(CC(=O)NCCCN1CCN(c3cc(Cl)ccc3C)CC1)O2 (configuration not stated)	12	0.9	71*	0.46	i
Fc1ccc(Br)cc1C1C=C(c2ccc(Br)s2)Nc2ncnn21 (configuration not stated)	-13	0.9	69*	-0.24	i
COc1cc(NC(=O)c2cc3nc(-c4ccc(OC)c(OC)c4)cc(C(F)(F)F)n3n2)cc([N+](=O)[O-])c1	nt	nt	nt	nt	i
SMILES	Ecoli WT expand	TNAP act DEA	tolC growth inh	WNV protease inh	BAP1 block
Cc1nn(-c2ccccc2)c(C)c1C(=O)Nc1nnc(-c2ccco2)o1	3	1	65*	-0.67	i
CC(C)(C)OC(=O)N1CCC[C@H]1c1nnc(SCc2c(Cl)cccc2Cl)o1	5	0.9	79*	0.22	i
Cc1ccc(-n2c(C)cc(C(=O)COC(=O)c3c(C)noc3C)c2C)cc1	-9	1	82*	-0.8	i
COc1ccc(-c2noc(CCC(=O)N3CCN(Cc4ccccc4)CC3)n2)cc1	4	0.8	23	-0.26	i
COc1cc(NC(=O)c2cc3ccccc3o2)c(OC)cc1Cl	-8	0.9	2	0.03	i
O=C(CCC1CCCC1)c1c(O)c2ccccc2oc1=O	14	0.9	97*	0.6	i
Cc1ccccc1NC(=O)c1ocnc1C	-5	0.9	-9	1.9	i
Cc1c(C(=O)N2CCOCC2)sc2nc(-c3ccccc3)cn12	1	0.9	0	-1.2	i
Cc1c(C(=O)O)c(-c2ccccc2)nn1-c1ccccc1	-14	0.9	-5	-0.98	i
O=C(CCSc1nc(-c2ccco2)cc(C(F)(F)F)n1)N1CCN(c2ccccn2)CC1	-27	0.8	60	-0.81	i
CCc1ccc2[nH]c(=O)c(CN(Cc3ccc4c(c3)OCO4)Cc3nnnn3C3CCCC3)cc2c1	-9	0.9	49	1.5	nt
Cc1cccc2sc(NC(=O)CN(C)S(=O)(=O)c3cccs3)nc12	-9	0.8	11	1.2	i
CCCCN(CC)S(=O)(=O)c1ccc(C(=O)Nc2nnc(COC)o2)cc1	5	0.9	88*	-0.87	i
CCCn1c(CN(Cc2ccccc2)Cc2ccccc2)nc2c1c(=O)n(C)c(=O)n2C	2	0.9	65*	-0.75	i
Cc1ccc(NC(=O)c2cccc(Br)c2)c(Br)c1	nt	nt	nt	nt	i
Cc1cc2c(N)cccc2nn1	5	1	-14	1	i
Cc1ccc(N2C(=O)CSC2c2ccc(Br)cc2)cc1Cl (configuration not stated)	nt	nt	nt	nt	i
COC(=O)C1=C(C)N(C)C(C)=C(C(=O)OC)C1c1cccc(Cl)c1	nt	nt	nt	nt	i
CC(C)(C)c1ccc(S(=O)(=O)/C=C/C#N)cc1	nt	nt	nt	nt	i
COc1ccc(OC)c(NS(=O)(=O)c2cccs2)c1	-3	1	-26	-6*	i
Cc1ccc(C)c(N2CCN(C(=O)c3ccc(NS(=O)(=O)c4c(C)noc4C)cc3)CC2)c1	-18	1	80*	0.48	i
CCOc1nc(Nc2ccc(-c3nc4ccccc4o3)cc2)nc(N2CCOCC2)n1	nt	0.9	-10	-0.43	nt
Cc1ccc(-c2noc(CN3CCN(c4ccccc4F)CC3)n2)cc1	4	0.9	84*	-0.71	i
Cc1ccc2[nH]c(C(=O)O)c(NC(=O)CN3CCN(c4cccc(C)c4C)CC3)c2c1	-4	0.9	96*	0.14	i
CS(=O)(=O)N(CC(=O)Nc1ccc(CC#N)cc1)c1ccc(C23CC4CC(CC(C4)C2)C3)cc1	-8	nt	nt	nt	nt
SMILES	Ecoli WT expand	TNAP act DEA	tolC growth inh	WNV protease inh	BAP1 block
CCOc1ccccc1N1CCN(C(=O)Nc2ccc(F)c(Cl)c2)CC1	10	1	96*	-0.89	i
O=S(=O)(Nc1nc2ccccc2nc1NCc1ccco1)c1cccs1	4	1	81*	0.32	i
CCc1nnc(NC(=O)c2ccc(S(=O)(=O)N(CCOC)CCOC)cc2)o1	-3	1	-5	2.3	i
Cc1ccc2oc(=O)n(Cc3ccccc3OC(C)C)c2c1	4	0.9	99*	-0.61	i
Cc1cccc(S(=O)(=O)Nc2cccc(-c3cn4ccsc4n3)c2)c1	-10	0.9	30	-0.24	i
O=C(Nc1ccccc1O)c1ccccc1O	63*	1	-3	-0.88	i
CCOC(=O)c1c(N)sc2c(OC)c(Br)ccc12	4	0.9	100*	-0.67	i
Oc1ccc(-c2[nH]ncc2-c2cccc3cccnc23)c(O)c1	13	0.9	-4	-0.64	i
